Key:
[1] = system: IL-6 production in LPS-induced A549 cells; assay: Inhibition of IL-6 production; type: cell-based; conditions: Homo sapiens, A549, 24 h, read-out: inhibitory rate on IL-6
In short: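 A549 cells preincubated 1 h with test compound (10^-11–10^-6 M), then stimulated with LPS-EB (5 µL of 10 µg/mL solution) for 24 h. IL-6 in supernatants measured by ELISA, read at 450 nm. Inhibitory rate of IL-6 production calculated; IC50 from dose–response curves; n=3, mean ± SD.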

[2] = Equilibrium solubility in distilled water; type: physicochemical; conditions: 25°C, 72 hours
In short: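 Supernatant sampled at 0, 12, 24, 36, 48, 60 and 72 h and passed through a 0.45-µm filter. Concentration measured by HPLC at 242 nm, 30°C, 1.0 mL/min. Mobile phase was methanol or acetonitrile with phosphate buffer (pH 8.0 or 7.4; 70:30 or 80:20 v/v), depending on compound.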

[3] = system: xylene-induced ear edema; assay: Xylene-induced ear edema test; type: in vivo; conditions: mice, intraperitoneal, equivalent to 200 μg/kg Bud, 1 hour before xylene
In short: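 Male Kunming mice (20–25 g), n=10 per group, dosed intraperitoneally (0.1 mL/10 g body weight) with test compound at a dose equivalent to 200 µg/kg budesonide; vehicle 2% DMSO. After 1 h, 20 µL xylene applied to right ear, left ear untreated. Killed 1 h later; 6-mm ear discs weighed. Edema = right minus left ear weight. Analysed by one-way ANOVA with Fisher's LSD; mean ± SD.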

CCCC1O[C@@H]2C[C@H]3[C@@H]4CCC5=CC(=O)C=C[C@]5(C)[C@H]4[C@@H](O)C[C@]3(C)[C@]2(C(=O)CO)O1 (stereo partly drawn) [Bud, budesonide]
inhibition at 0.001 µM [1]: > 50%
equilibrium solubility [2]: 0.0022 g/100 g water
inhibition of ear edema [3]: 17.19%
